Results published in ChEMBL document CHEMBL1141258, “Prismatomerin, a new iridoid from Prismatomeris tetrandra. Structure elucidation, determination of absolute configuration, and cytotoxicity” (J Nat Prod, 2007).
Calls of active or inactive are those of the source. The calls are words filed in the database; no cut-off is given here.

Assays:
[1] = test system: U-251; assay: Growth inhibition of human U251 cells after 48 hrs by SRB assay; assay type: functional; conditions: U-251, 48 h
How it was run: (§1)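 Run at NCI in the 60-human-tumor-cell-line anticancer screen. Each compound was tested at a minimum of five concentrations at 10-fold dilutions.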

[2] = test system: Hs-578T; assay: Growth inhibition of human HS578T cells after 48 hrs by SRB assay; assay type: functional
How it was run: (§2)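 NCI 60 human tumour cell line in vitro anticancer screen, run at NCI. Compound tested at a minimum of five concentrations in 10-fold dilutions per cell line.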

[3] = test system: T47D; assay: Growth inhibition of human T47D cells after 48 hrs by SRB assay; assay type: functional; how it was run: as §2
[4] = test system: NCI-H460; assay: Growth inhibition of human NCI-H460 cells after 48 hrs by SRB assay; assay type: functional; conditions: NCI-H460, 48 h; how it was run: as §2
[5] = test system: OVCAR-5; assay: Growth inhibition of human OVACAR5 cells after 48 hrs by SRB assay; assay type: functional; conditions: OVCAR-5, 48 h; how it was run: as §1
[6] = test system: CCRF-CEM; assay: Growth inhibition of human CCRF-CEM cells after 48 hrs by SRB assay; assay type: functional; how it was run: as §2
[7] = test system: BT-549; assay: Growth inhibition of human BT549 cells after 48 hrs by SRB assay; assay type: functional; how it was run: as §1
[8] = test system: RXF 393; assay: Growth inhibition of human RFX393 cells after 48 hrs by SRB assay; assay type: functional; conditions: RXF 393, 48 h; how it was run: as §1
[9] = test system: SF-539; assay: Growth inhibition of human SF539 cells after 48 hrs by SRB assay; assay type: functional; conditions: SF-539, 48 h; how it was run: as §1
[10] = test system: L929; assay: Antiproliferative activity against mouse L929 cells after 5 days by SRB assay; assay type: cell-based; conditions: L929, 120 h
[11] = test system: HOP-62; assay: Growth inhibition of human HOP62 cells after 48 hrs by SRB assay; assay type: functional; conditions: HOP-62, 48 h; how it was run: as §1
[12] = test system: 786-0; assay: Growth inhibition of human 786-0 cells after 48 hrs by SRB assay; assay type: functional; conditions: 786-0, 48 h; how it was run: as §1
[13] = test system: HCT-15; assay: Growth inhibition of human HCT15 cells after 48 hrs by SRB assay; assay type: functional; conditions: HCT-15, 48 h; how it was run: as §1
[14] = test system: EKVX; assay: Growth inhibition of human EKVX cells after 48 hrs by SRB assay; assay type: functional; how it was run: as §2
[15] = test system: NCI-H23; assay: Growth inhibition of human NCIH23 cells after 48 hrs by SRB assay; assay type: functional; conditions: NCI-H23, 48 h; how it was run: as §2
[16] = Growth inhibition of human OVACAR3 cells after 48 hrs by SRB assay; assay type: functional; conditions: OVACAR3, 48 h; how it was run: as §1
[17] = test system: MOLT-4; assay: Growth inhibition of human MOLT4 cells after 48 hrs by SRB assay; assay type: functional; conditions: MOLT-4, 48 h; how it was run: as §1
[18] = test system: DU-145; assay: Growth inhibition of human DU145 cells after 48 hrs by SRB assay; assay type: functional; how it was run: as §1
[19] = (§3) Growth inhibition of human […] cells after 48 hrs by SRB assay; assay type: functional; how it was run: as §1
[20] = test system: MDA-MB235; assay: as §3; assay type: functional; how it was run: as §1
[21] = test system: M14; assay: Growth inhibition of human M14 cells after 48 hrs by SRB assay; assay type: functional; how it was run: as §1
[22] = test system: KM12; assay: Growth inhibition of human KM12 cells after 48 hrs by SRB assay; assay type: functional; conditions: KM12, 48 h; how it was run: as §1
[23] = test system: UACC-257; assay: Growth inhibition of human UACC257 cells after 48 hrs by SRB assay; assay type: functional; conditions: UACC-257, 48 h; how it was run: as §2
[24] = test system: OVCAR-8; assay: Growth inhibition of human OVACAR8 cells after 48 hrs by SRB assay; assay type: functional; conditions: OVCAR-8, 48 h; how it was run: as §1
[25] = test system: SF-268; assay: Growth inhibition of human SF268 cells after 48 hrs by SRB assay; assay type: functional; conditions: SF-268, 48 h; how it was run: as §1
[26] = test system: LOX IMVI; assay: Growth inhibition of human LOXIMVI cells after 48 hrs by SRB assay; assay type: functional; how it was run: as §1
[27] = test system: TK-10; assay: Growth inhibition of human TK10 cells after 48 hrs by SRB assay; assay type: functional; conditions: TK-10, 48 h; how it was run: as §2
[28] = test system: UACC-62; assay: Growth inhibition of human UACC62 cells after 48 hrs by SRB assay; assay type: functional; conditions: UACC-62, 48 h; how it was run: as §2
[29] = test system: A549; assay: Growth inhibition of human A549 cells after 48 hrs by SRB assay; assay type: functional; conditions: A549, 48 h; how it was run: as §1
[30] = test system: HT-29; assay: Growth inhibition of human HT29 cells after 48 hrs by SRB assay; assay type: functional; conditions: HT-29, 48 h; how it was run: as §2
[31] = test system: SW-620; assay: Growth inhibition of human SW620 cells after 48 hrs by SRB assay; assay type: functional; conditions: SW-620, 48 h; how it was run: as §2
[32] = test system: UO-31; assay: Growth inhibition of human UO31 cells after 48 hrs by SRB assay; assay type: functional; conditions: UO-31, 48 h; how it was run: as §2
[33] = test system: SF-295; assay: Growth inhibition of human SF295 cells after 48 hrs by SRB assay; assay type: functional; how it was run: as §1
[34] = test system: CAKI-1; assay: Growth inhibition of human CAKI1 cells after 48 hrs by SRB assay; assay type: functional; conditions: CAKI-1, 48 h; how it was run: as §1
[35] = test system: A549; assay: Antiproliferative activity against human A549 cells after 5 days by MTT assay; conditions: A549, 120 h
[36] = test system: SR; assay: Growth inhibition of human SR cells after 48 hrs by SRB assay; assay type: functional; how it was run: as §1
[37] = test system: SW480; assay: Antiproliferative activity against human SW480 cells after 5 days by MTT assay; conditions: SW480, 120 h
[38] = test system: A498; assay: Growth inhibition of human A498 cells after 48 hrs by SRB assay; assay type: functional; conditions: A498, 48 h; how it was run: as §1
[39] = read-out: Log LC50 (the source's name) (converted)

Molecule `COC(=O)C1=CO[C@@H]2O[C@H]3/C(=C\c4ccc(O)cc4)C(=O)O[C@]34C=C[C@H]1[C@H]24` [PRISMATOMERIN] has a GI50 [1] of 295 nM, a CC50 [1, 39] of 60300 nM and a TGI ([1]; read-out: Log TGI (converted)) of 955 nM. The GI50 [2] was 257 nM, the CC50 [2, 39] was greater than 100000 nM and the GI50 [3] was 380 nM. For the same molecule, the CC50 [3, 39] was 3890 nM, the GI50 [4] was 240 nM and the CC50 [4, 39] was greater than 100000 nM. The GI50 [5] was 257 nM, the CC50 [5, 39] was 813 nM and the TGI ([5]; read-out: Log TGI (converted)) was 407 nM. For the same molecule, the GI50 [6] was 38 nM, the CC50 [6, 39] was greater than 100000 nM and the Activity [7] was “inactive”. It also gave a GI50 ([7]; BT-549, 48 h) of 151 nM, a GI50 [8] of less than 10 nM and a CC50 [8, 39] of 661 nM. It also gave a TGI ([8]; read-out: Log TGI (converted)) of 162 nM, a GI50 [9] of 257 nM and a CC50 [9, 39] greater than 100000 nM. The TGI ([9]; read-out: Log TGI (converted)) was 457 nM, the IC50 [10] was 210 nM and the GI50 [11] was 263 nM. For the same molecule, the CC50 [11, 39] was 2820 nM, the TGI ([11]; read-out: Log TGI (converted)) was 708 nM and the GI50 [12] was 19.5 nM. It also gave a CC50 [12, 39] of 550 nM, a TGI ([12]; read-out: Log TGI (converted)) of 195 nM and a GI50 [13] of 162 nM. It also gave a CC50 [13, 39] of 3800 nM, a TGI ([13]; read-out: Log TGI (converted)) of 575 nM and a GI50 [14] of 355 nM. The CC50 [14, 39] was 40700 nM, the GI50 [15] was 186 nM and the CC50 [15, 39] was 933 nM. It also gave a GI50 [16] of 490 nM, a CC50 [16, 39] of 1700 nM and a TGI ([16]; read-out: Log TGI (converted)) of 562 nM. For the same molecule, the GI50 [17] was less than 10 nM, the Activity [18] was “inactive” and the GI50 ([18]; DU-145, 48 h) was 115 nM. For the same molecule, the GI50 [19] was 200 nM, the Activity [20] was “inactive” and the Activity [21] was “inactive”. For the same molecule, the GI50 ([21]; M14, 48 h) was 162 nM, the GI50 [22] was 302 nM and the CC50 [22, 39] was greater than 100000 nM. It also gave a TGI ([22]; read-out: Log TGI (converted)) of 1510 nM, a GI50 [23] of 145 nM and a CC50 [23, 39] of 10000 nM. It also gave a GI50 [24] of 174 nM, a CC50 [24, 39] of 2240 nM and a TGI ([24]; read-out: Log TGI (converted)) of 501 nM. For the same molecule, the GI50 [25] was 263 nM, the CC50 [25, 39] was 63100 nM and the TGI ([25]; read-out: Log TGI (converted)) was 759 nM. The GI50 [26] was 20.9 nM, the CC50 [26, 39] was 708 nM and the TGI ([26]; read-out: Log TGI (converted)) was 240 nM. The GI50 [27] was 288 nM, the CC50 [27, 39] was 3980 nM and the GI50 [28] was 437 nM. The CC50 [28, 39] was 575 nM, the GI50 [29] was 295 nM and the CC50 [29, 39] was greater than 100000 nM. For the same molecule, the TGI ([29]; read-out: Log TGI (converted)) was 832 nM, the GI50 [30] was 107 nM and the CC50 [30, 39] was greater than 100000 nM. It also gave a GI50 [31] of less than 10 nM, a CC50 [31, 39] greater than 100000 nM and a GI50 [32] of 120 nM. For the same molecule, the CC50 [32, 39] was 813 nM, the Activity [33] was “inactive” and the GI50 ([33]; SF-295, 48 h) was 589 nM. For the same molecule, the GI50 [34] was 126 nM, the CC50 [34, 39] was 8710 nM and the TGI ([34]; read-out: Log TGI (converted)) was 501 nM. The IC50 [35] was 1410 nM, the GI50 [36] was 10.5 nM and the CC50 [36, 39] was greater than 100000 nM. For the same molecule, the TGI ([36]; read-out: Log TGI (converted)) was 468 nM, the IC50 [37] was 60 nM and the GI50 [38] was 234 nM. For the same molecule, the CC50 [38, 39] was 871 nM and the TGI ([38]; read-out: Log TGI (converted)) was 457 nM.
